Legend:
Mus musculus [1] = species: Mus musculus; assay: Anticonvulsant potency using the maximal electroshock test in mice; format: functional
In short: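 Male mice received intra-aural shocks through clip electrodes (0.7 s, 28 mA, 80 Hz pulse train, 0.4 ms pulses), a stimulus giving hindlimb tonic extension in at least 97% of controls. Compound was given orally 60 min or ip 30 min beforehand, at 5 mL/kg. Protection meant complete suppression of the hindlimb tonic extensor component. ED50 (95% confidence interval) was obtained by probit analysis, with 10-20 animals per dose.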

[2] = Toxicity using neurological impairment measured by rotarod test in mice; settings: mouse, in vivo
In short: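 Trained male Crl:CD-1(ICR)BR mice (22-24 g) were dosed orally at 5 mL/kg 60 min before testing on a 3-cm rod rotating at 10 rpm. Falls during a 2-min period were counted. TD50, the dose making 50% of animals fall, was calculated by probit analysis, with 10-20 animals per dose.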

Mus musculus [3] = assay: Anticonvulsant potency using the intravenous-BIC (bicuculline) test in mice; format: functional
In short: (§1)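 Male Crl:CD-1(ICR)BR mice (22-24 g) were dosed orally at 5 mL/kg 60 min before bicuculline 0.6 mg/kg, a dose giving tonic extensor convulsions in at least 97% of vehicle-treated mice. Protection from tonic extension was scored for each mouse. ED50 (95% confidence interval) was obtained by probit analysis, with 10-20 animals per dose.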

Mus musculus [4] = assay: Compound was tested for anticonvulsant potency using the intravenous-BIC (bicuculline) test in mice; compound at 200 mg/kg induced impaired gait, loss of the righting reflex, and impaired breathing; format: functional; in short: as §1
Mus musculus [5] = assay: Compound was tested for anticonvulsant potency using the 3-MPA (3-mercaptopropionic acid) test in mice upon peroral administration; format: functional; settings: po
In short: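 Male Crl:CD-1(ICR)BR mice (22-24 g) were dosed orally at 5 mL/kg 60 min before 3-mercaptopropionic acid 60 mg/kg sc, a dose convulsing at least 97% of vehicle-treated mice. The end point was hindlimb tonic extension. ED50 (95% confidence interval) was obtained by probit analysis, with 10-20 animals per dose.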

Mus musculus [6] = assay: Anticonvulsant potency using the PTX (picrotoxin) test in mice by peroral administration; format: functional; settings: po
Mus musculus [7] = assay: Compound was tested for anticonvulsant potency using the STRY (strychnine) test in mice upon peroral administration; format: functional; settings: po
Mus musculus [8] = assay: Compound was tested for anticonvulsant potency using the intravenous-BIC (bicuculline) test in mice; 5 out of 20 mice exhibited anticonvulsant activity; format: functional
Mus musculus [9] = assay: Compound was tested for anticonvulsant potency using the intravenous-BIC (bicuculline) test in mice; 0 out of 20 mice exhibited anticonvulsant activity; format: functional
Mus musculus [10] = species: Mus musculus; assay: Compound was tested for toxicity using neurological impairment measured by rotarod test in mice; format: functional
In short: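 Trained male Crl:CD-1(ICR)BR mice, 22-24 g, dosed orally 60 min before being placed on a 3-cm rod turning at 10 rpm. Mice falling during a 2-min test were counted. Dosing volume 5 mL/kg, 10-20 animals/dose. TD50, the dose making 50% fall, by probit analysis with 95% confidence interval. Some values given as fraction affected at one dose.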

Row | Structure (SMILES) | ED50 (Mus musculus [1]) | TD50 [2] | ED50 (Mus musculus [3]) | further results
1 | C[C@@H](NCc1ccc(COc2ccccc2)cc1)C(N)=O | 10.6 mg/kg | 597 mg/kg | 40.3 mg/kg | –
2 | NC(=O)[C@@H](CO)NCc1ccc(OCc2ccccc2)cc1 | – | – | 133 mg/kg | –
3 | C[C@@H](NCc1ccc(SCc2ccccc2)cc1)C(N)=O | 8.6 mg/kg | 633 mg/kg | 24.8 mg/kg | –
4 | CNC(=O)[C@H](CCSC)NCc1ccc(OCc2ccccc2)cc1 | – | – | 239 mg/kg | –
5 | CNC(=O)[C@@H](CO)NCc1ccc(OCc2cccc(C(F)(F)F)c2)cc1 | 13.1 mg/kg | 750 mg/kg | 19.5 mg/kg | –
6 | C[C@@H](NCc1ccc(OCc2ccc(F)cc2)cc1)C(N)=O | 16.3 mg/kg | – | 132 mg/kg | –
7 | CNC(=O)[C@@H](CO)NCc1ccc(OCc2ccccc2C(F)(F)F)cc1 | – | – | 85.6 mg/kg | –
8 | CNC(=O)[C@@H](NCc1ccc(OCc2ccccc2)cc1)C(C)C | – | – | 55.4 mg/kg | –
9 | C[C@@H](NCc1ccc(CCc2ccccc2)cc1)C(N)=O | 17.8 mg/kg | 630 mg/kg | 40.3 mg/kg | –
10 | CNC(=O)[C@@H](CO)NCc1ccc(OCc2ccccc2)cc1 | 22.8 mg/kg | – | – | ED50 (Mus musculus [4]): 16.3 mg/kg
11 | CNC(=O)[C@@H](CO)NCc1ccc(OCc2cccc(OC)c2)cc1 | – | – | 109 mg/kg | –
12 | C[C@@H](NCc1ccc(NCc2ccccc2)cc1)C(N)=O | 11.5 mg/kg | 217 mg/kg | 9.3 mg/kg | ED50 (Mus musculus [5]): 16.3 mg/kg; ED50 (Mus musculus [6]): 37.5 mg/kg; ED50 (Mus musculus [7]): 50.3 mg/kg
13 | C[C@@H](NCc1ccc(OCC2CC2)cc1)C(N)=O | – | – | 124 mg/kg | –
14 | C[C@@H](NCc1ccc(OCc2ccccc2F)cc1)C(N)=O | 7 mg/kg | 549 mg/kg | 25.8 mg/kg | –
15 | C[C@@H](NCc1ccc(OCCc2ccccc2)cc1)C(N)=O | 12.2 mg/kg | 1120 mg/kg | 24.9 mg/kg | –
16 | CC[C@@H](NCc1ccc(OCc2ccccc2)cc1)C(N)=O | 7.2 mg/kg | 277 mg/kg | 55 mg/kg | –
17 | CNC(=O)CNCc1ccc(OCc2cccc(Cl)c2)cc1 | 48.6 mg/kg | – | 30.5 mg/kg | –
18 | C[C@@H](NCc1ccc(/C=C/c2ccccc2)cc1)C(N)=O | – | – | – | ED50 (Mus musculus [8]): 400 mg/kg
19 | C[C@@H](NCc1ccc(Oc2ccccc2)cc1)C(N)=O | 41.5 mg/kg | – | 64 mg/kg | –
20 | C[C@@H](NCc1ccc(CNc2ccccc2)cc1)C(N)=O | – | – | 119 mg/kg | –
21 | CCCCC(C)NCC(N)=O (stereo not drawn) | – | – | 640 mg/kg | –

Row | Structure (SMILES) | ED50 (Mus musculus [1]) | TD50 [2] | ED50 (Mus musculus [3]) | further results
22 | C[C@@H](NCc1ccc(OCc2ccco2)cc1)C(N)=O | – | – | 116 mg/kg | –
23 | NC(=O)CNC(=O)c1ccc(OCc2cccc(Cl)c2)cc1 | – | – | – | ED50 (Mus musculus [8]): 400 mg/kg
24 | CNC(=O)[C@@H](CCSC)NCc1ccc(OCc2ccccc2)cc1 | – | – | – | ED50 (Mus musculus [9]): > 400 mg/kg
25 | NC(=O)CNc1ccc(OCc2cccc(Cl)c2)cc1 | – | – | – | ED50 (Mus musculus [8]): 400 mg/kg
26 | C[C@H](Nc1cccc(OCc2ccccc2)c1)C(N)=O | – | – | 79.7 mg/kg | –
27 | C[C@@H](NCc1ccc(OCc2ccoc2)cc1)C(N)=O | – | – | 152 mg/kg | –
28 | CNC(=O)[C@H](Cc1ccccc1)NCc1ccc(OCc2ccccc2)cc1 | – | – | 61.2 mg/kg | –
29 | NC(=O)CNCCc1ccc(OCc2cccc(Cl)c2)cc1 | – | – | 192 mg/kg | –
30 | CN(CC(N)=O)Cc1ccc(OCc2cccc(Cl)c2)cc1 | 70 mg/kg | – | 114 mg/kg | –
31 | CNC(=O)[C@@H](CO)NCc1ccc(OCc2ccccc2F)cc1 | 19.8 mg/kg | 371 mg/kg | 12.4 mg/kg | –
32 | CC[C@H](NCc1ccc(OCc2ccccc2)cc1)C(N)=O | – | – | 119 mg/kg | –
33 | C[C@@H](NCc1ccc(OCc2ccccc2Cl)cc1)C(N)=O | 50.8 mg/kg | 525 mg/kg | 17.4 mg/kg | –
34 | C[C@@H](NCc1ccc(OCc2ccccn2)cc1)C(N)=O | – | – | 172 mg/kg | –
35 | C[C@@H](NCc1ccc(OCC2CCCCC2)cc1)C(N)=O | – | – | 131 mg/kg | –
36 | NC(=O)CNCc1ccc(OCc2cccc(Cl)c2)cc1 | 28.5 mg/kg | – | 107 mg/kg | –
37 | CNC(=O)[C@H](CC(C)C)NCc1ccc(OCc2ccccc2)cc1 | – | – | – | ED50 (Mus musculus [8]): > 100 mg/kg
38 | CN(C)C(=O)CNCc1ccc(OCc2cccc(Cl)c2)cc1 | – | – | – | ED50 (Mus musculus [4]): 54.2 mg/kg
39 | C[C@@H](NCc1ccc(OCc2cccs2)cc1)C(N)=O | – | – | 61.6 mg/kg | –
40 | NC(=O)CNCc1ccccc1 | – | – | 490 mg/kg | –
41 | C[C@H](Nc1ccccc1OCc1ccccc1)C(N)=O | – | – | 210 mg/kg | –
42 | C[C@H](NCc1ccc(OCc2ccccc2Cl)cc1)C(N)=O | – | – | – | ED50 (Mus musculus [4]): 18.4 mg/kg

Row | Structure (SMILES) | ED50 (Mus musculus [1]) | TD50 [2] | ED50 (Mus musculus [3]) | further results
43 | CNC(=O)[C@H](NCc1ccc(OCc2ccccc2)cc1)C(C)O (stereo partly drawn) | – | – | – | ED50 (Mus musculus [4]): 21 mg/kg
44 | CNC(=O)[C@@H](NCc1ccc(OCc2ccccc2)cc1)C(C)O (stereo partly drawn) | – | – | – | ED50 (Mus musculus [4]): 34.2 mg/kg
45 | C[C@@H](NCc1ccc(-c2ccccc2)cc1)C(N)=O | – | – | 231 mg/kg | –
46 | CNC(=O)[C@@H](CC(C)C)NCc1ccc(OCc2ccccc2)cc1 | – | – | 192 mg/kg | –
47 | CNC(=O)[C@H](C)NCc1ccc(OCc2ccccc2)cc1 | 7 mg/kg | 224 mg/kg | 8.4 mg/kg | –
48 | CNC(=O)[C@H](NCc1ccc(OCc2ccccc2)cc1)C(C)C | – | – | 112 mg/kg | –
49 | NC(=O)CNCc1ccc(OCc2ccccc2)cc1 | 11.5 mg/kg | 473 mg/kg | 68.6 mg/kg | –
50 | C[C@@H](NCc1ccc(OCc2cccnc2)cc1)C(N)=O | – | – | – | ED50 (Mus musculus [9]): > 400 mg/kg
51 | C[C@@H](NCc1ccc(OCc2ccsc2)cc1)C(N)=O | – | – | 114 mg/kg | –
52 | CNC(=O)[C@@H](CO)NCc1ccc(OCc2cccc(C)c2)cc1 | 30.6 mg/kg | 1250 mg/kg | 41.3 mg/kg | –
53 | CNC(=O)[C@@H](CO)NCc1ccc(OCc2ccc(Cl)cc2)cc1 | – | – | 216 mg/kg | –
54 | C[C@@H](NCc1ccc(Cc2ccccc2)cc1)C(N)=O | 22.5 mg/kg | 752 mg/kg | 15.7 mg/kg | –
55 | NC(=O)CNCCc1ccccc1 | – | – | 286 mg/kg | –
56 | C[C@@H](NCc1ccc(OCc2cccc(F)c2)cc1)C(N)=O | 8 mg/kg | 626 mg/kg | 26.9 mg/kg | ED50 (Mus musculus [5]): 21.5 mg/kg; ED50 (Mus musculus [6]): 60.6 mg/kg; ED50 (Mus musculus [7]): 104 mg/kg
57 | CNC(=O)[C@@H](CO)NCc1ccc(OCc2cccc(F)c2)cc1 | 13 mg/kg | 915 mg/kg | 25.1 mg/kg | ED50 (Mus musculus [5]): 35.6 mg/kg; ED50 (Mus musculus [6]): 120 mg/kg; ED50 (Mus musculus [7]): > 250 mg/kg
58 | C[C@@H](NCc1ccc(OCCCc2ccccc2)cc1)C(N)=O | 6.7 mg/kg | 584 mg/kg | 19 mg/kg | ED50 (Mus musculus [5]): 16.2 mg/kg; ED50 (Mus musculus [6]): 35.4 mg/kg; ED50 (Mus musculus [7]): 75.4 mg/kg
59 | NC(=O)N1c2ccccc2C=Cc2ccccc21 [CARBAMAZEPINE] | 9.8 mg/kg | 106 mg/kg | 6.7 mg/kg | ED50 (Mus musculus [5]): 20.1 mg/kg; ED50 (Mus musculus [6]): 40.6 mg/kg; ED50 (Mus musculus [7]): 43.8 mg/kg
60 | CN1C(=O)CN=C(c2ccccc2)c2cc(Cl)ccc21 [DIAZEPAM] | 1.2 mg/kg | – | 0.29 mg/kg | ED50 (Mus musculus [5]): 0.62 mg/kg; ED50 (Mus musculus [6]): 0.52 mg/kg; TD50 (Mus musculus [10]): 6.8 mg/kg; ED50 (Mus musculus [7]): 0.58 mg/kg
61 | Nc1nnc(-c2cccc(Cl)c2Cl)c(N)n1 [LAMOTRIGINE] | 2.2 mg/kg | 84 mg/kg | 10.2 mg/kg | ED50 (Mus musculus [5]): > 40 mg/kg; ED50 (Mus musculus [7]): > 40 mg/kg
62 | CCCCCNCC(N)=O [MILACEMIDE] | – | – | 701 mg/kg | –
63 | CCCC(CCC)C(=O)O [VALPROIC ACID] | – | 1180 mg/kg | 414 mg/kg | ED50 (Mus musculus [5]): 167 mg/kg; ED50 (Mus musculus [6]): 350 mg/kg; ED50 (Mus musculus [7]): 538 mg/kg

Source: ChEMBL document CHEMBL1131598, “Synthesis and anticonvulsant activity of a new class of 2-[(arylalky)amino]alkanamide derivatives” (J Med Chem, 1998)
